IL1B cytotox = cytotoxicity in IL-1B stimulated HUVEC, primary screen, cytotoxicity control for IL-1B NFkB translocation project, imaging, Hoechst nuclear count, IL-1B stimulus. HUVEC cell count loss. cell count reduction, % at 2 µM. hit rate 0.41% among 94,000. AID 845, 2007;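 active = cell count reduction more than 3 SD above the screen-wide mean, cut at about 70% in these data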
FAK blocker = FAK kinase inhibitors, primary screen, biochemical. Focal adhesion kinase 1 (Homo sapiens), Q05397. biochemical FAK kinase activity assay. inhibition, %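 (tested at 7 µM)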. hit rate 0.84% among 97,000; in the data active = inhibition above about 19%
HIV Rev-RRE inh = HIV-1 Rev-RRE binding inhibitors, primary screen, biochemical, FRET, protein-RNA interaction; inhibition, % at 8 µM; AID 704, 2007; hit rate 0.79% among 97,000; Rev peptide-RRE RNA binding; P05866;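 active = inhibition above the screen-wide mean plus 3 SD, cut at about 35% in these data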
Target sequence (P05866 whole entry, looked up): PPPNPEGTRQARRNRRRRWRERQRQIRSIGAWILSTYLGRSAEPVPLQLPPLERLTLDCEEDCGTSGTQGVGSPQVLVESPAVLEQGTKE
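Test system: labelled RRE RNA duplex and labelled Rev peptide. Times: 5 min compound–RNA preincubation, then 15 min with peptide, 25 °C. Doses: single-dose 8 µM. Measured by: FRET, excitation 480 nm, emission 540 nm donor and 671 nm acceptor. Measure: % inhibition of FRET ratio versus controls.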
NFkB transloc pot = enhancers of NFkB p65 translocation in HUVEC – imaging, IL-1B stimulus, high-content imaging, primary screen | HUVEC IL-1B NFkB p65 nuclear translocation imaging | activation, % at 2 µM | hit rate 0.3% among 94,000 | AID 819, 2007;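 active = activation above 40%, about the mean plus 3 SD, also judged a hit on visual image review; inconclusive = activation above 40% but not a hit on visual review; inactive = activation not above 40% and no visual hit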;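 note: percent activation is computed from the nuclear over cytoplasmic p65 intensity ratio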
NFkB transloc inh = inhibitors of IL-1B driven NFkB p65 nuclear import, primary screen, imaging, HUVEC, IL-1B stimulus, high-content imaging; HUVEC IL-1B NFkB p65 nuclear translocation imaging; inhibition, % at 2 µM; hit rate 0.43% among 94,000; AID 796, 2007;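 active = inhibition above about 30% together with a positive call from visual inspection of the well image, limit read from the data; inconclusive = inhibition above a set limit but visual check negative; inactive = inhibition not above a set limit, visual check negative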;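 note: nuclear over cytoplasmic p65 intensity ratio measured by imaging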
Measles CPE = compounds protecting cells from measles virus cytopathic effect, primary screen, measles RdRp inhibitor project, single point, MLSMR library, absorbance; Measles virus-infected cells, CPE protection; protection (pct of control), % at 4 µM; hit rate 1.5% among 140,000; AID 841, 2007; in the data active = protection mostly above about 24%, no sharp cut-off; inactive = mostly below about 26%
A number is an active result; i = inactive; ? = inconclusive; nt = no result given; [ ] = remark or other dose. Sampled rows, rich in hits. Any-hit rate of the full collection: about 3.3%.

SMILES	IL1B cytotox	FAK blocker	HIV Rev-RRE inh	NFkB transloc pot	NFkB transloc inh	Measles CPE
CCCCNS(=O)(=O)c1ccc2nc(-c3cccs3)cc(C(=O)NCC(OC)OC)c2c1	nt	nt	nt	nt	nt	i
O=C(NC1CCCC1)C1C2C=CC(C2)C1C(=O)N1CCOCC1 (stereo not given)	83	i	i	i	i	i
CCc1c(C)sc(NC(=O)CC#N)c1C#N	i	i	37	i	i	i
Cc1ccc(C2N(c3nccs3)C(=O)C3CCCN32)cc1 (stereo not given)	i	i	i	?	i	i
COc1ccccc1NC(=O)N1CCN(c2ccccc2F)CC1	i	i	i	i	i	i
C/C(=N\Nc1ccc([N+](=O)[O-])cc1)c1ccco1	nt	nt	nt	nt	nt	i
CCCC(=O)C1=C(O)C(C(=O)OC)C(C)(C)CC1=NC(C)C (stereo not given)	i	i	i	i	i	i
N#CC1=C(N)Oc2n[nH]c(-c3cccs3)c2C1c1ccco1 (stereo not given)	i	i	60	i	i	i
Cc1c(-n2cc(C(=O)c3cc(Br)ccc3O)cc(C#N)c2=O)c(=O)n(-c2ccccc2)n1C	i	i	74[fluorescence artefact?]	i	i	i
CCOC(=O)C1=C(C)NC(=S)NC1/C=C/c1ccccc1 (stereo not given)	nt	nt	nt	nt	nt	i
CSc1cccc(NC(C)=O)c1	nt	nt	nt	nt	nt	i
O=C(O)c1cc(-c2ccc(Cl)cc2)n[nH]1	nt	nt	nt	nt	nt	35
CCOC(=O)c1c(C)[nH]c(C(=O)CSc2nccc(C)n2)c1C	nt	nt	nt	nt	nt	i
CC(CCc1ccccc1)NC(=O)C1CCCN(c2nnc(-n3cccc3)s2)C1 (stereo not given)	i	i	i	i	i	35
Cc1cc(NC(=O)c2ccc3nc(C)sc3c2)no1	i	i	i	i	i	60
CCN(CC)S(=O)(=O)c1cccc(C(=O)OCC(=O)c2ccc3c(c2)OCCO3)c1	nt	nt	nt	nt	nt	i
COc1ccc(-c2ccc3c(N)c(C(=O)c4cccc(OC)c4)sc3n2)cc1	i	i	55	i	i	i
Cc1ccc(C(=O)O/N=C(\N)c2nonc2N)cc1	nt	nt	nt	nt	nt	i
CCCCN(C(=O)NC(=O)Nc1ccccc1OC)S(C)(=O)=O	i	i	i	i	i	27.9
NC1=NC2CS(=O)(=O)CC2S1 (stereo not given)	nt	nt	nt	nt	nt	i
Cc1sc(NC(=O)C2C3C=CC(C3)C2C(=O)O)c(C(N)=O)c1-c1ccc(C(C)C)cc1 (stereo not given)	nt	nt	nt	nt	nt	i
CCN(CC)C(=O)COc1cc(C)cc2oc(=O)cc(-c3ccccc3)c12	i	i	i	i	33	i
CCCCOC(=O)C1=C(C)Nc2nnnn2C1c1ccc(OC)c(OC)c1OC (stereo not given)	i	i	i	i	i	46
COc1ccc2c(c1)c1ncn(CCN3CCCC3)c(=O)c1n2C	i	i	i	i	i	i
COc1ccc(/C=N/OCC(=O)N2CC3(C)CC2CC(C)(C)C3)cc1OC (stereo not given)	i	i	i	i	i	44
SMILES	IL1B cytotox	FAK blocker	HIV Rev-RRE inh	NFkB transloc pot	NFkB transloc inh	Measles CPE
Cc1cc(N2CCOCC2)cc(C)[n+]1[O-]	i	i	i	40	i	i
COC(=O)C1=NN(c2ccc(C)cc2)C2(S1)SC(C(C)=O)=C(C)N2c1ccccc1 (stereo not given)	i	i	37	i	i	i
Cn1c2ccc(F)cc2c2ncn(Cc3ccco3)c(=O)c21	i	i	i	i	31.5	i
Cn1c(=O)oc2cc(S(=O)(=O)N3CCCC3)ccc21	i	i	i	i	i	i
CCC(C)(C(=O)NC1CCCCC1)N(C(=O)Cc1cccs1)c1ccccc1 (stereo not given)	nt	nt	nt	nt	nt	i
COc1ccc(C2(CNC(=O)c3cccc([N+](=O)[O-])c3)CCOCC2)cc1	nt	nt	nt	nt	nt	i
O=C(O)C(Cc1ccccc1)N1Cc2ccccc2C1=O (stereo not given)	i	i	i	40	i	i
O=C(NCc1ccccc1)C(=O)NCC1OCCN1S(=O)(=O)c1cccs1 (stereo not given)	nt	nt	nt	nt	nt	36
CC1CCCC(C)N1c1nnc(NC(=O)c2cc(-c3ccc(Br)cc3)on2)s1 (stereo not given)	i	i	i	i	i	i
Cc1cc(NC(=O)c2ccc(Cl)cc2)no1	i	i	i	i	i	i
Cc1ccc(CNC(=O)c2ccc(CNc3c(N4CCCC4)c(=O)c3=O)cc2)cc1	i	i	i	41	i	i
c1ccc(Cc2nnc3sc(-c4cccnc4)nn23)cc1	91	i	i	i	i	i
CC1(C)CC(=O)C2=C(C1)OC1=C(C(=O)CC(C)(C)C1)C2c1ccc(O)cc1O	i	i	94[fluorescence artefact?]	i	i	i
CCCS(=O)(=O)N1CCC(C(=O)NC2CCCC(C)C2C)CC1 (stereo not given)	i	i	i	46	i	i
c1nc(N2CCCC2)c2[nH]cnc2n1	i	34	i	i	i	i
Cc1cc(NC(=O)COc2ccc(N(C)S(=O)(=O)c3ccccc3)cc2)no1	i	i	i	i	i	64
CC1CC(C)(C)CC2(C1)NC(=O)N(CC(=O)NCC(c1ccco1)N1CCCCC1)C2=O (stereo not given)	i	i	i	i	35	i
C=CCOc1cccc(C2C(C(=O)c3ccc(C)o3)=C(O)C(=O)N2c2nccs2)c1 (stereo not given)	i	i	78	i	i	i
CCOC(=O)N1CCC(Nc2nc3ccccc3n3nnnc23)CC1	nt	nt	nt	nt	nt	34
N#CCSc1nnc(COc2ccc3ccccc3c2)o1	i	i	i	i	i	46
CCCn1c(SCC(=O)N2CCCC2)nc2c1c(=O)n(C)c(=O)n2C	i	i	i	i	i	i
CN(C)c1ccc(/C=c2/sc3n(c2=O)NC2(c4ccccc4)N(C)C(=O)N(C)C2(c2ccccc2)N=3)cc1 (stereo not given)	nt	nt	nt	nt	nt	i
O=[N+]([O-])c1cccc(CSc2nnc(Cc3ccccc3)n2-c2ccc(F)cc2)c1	nt	nt	nt	nt	nt	i
COc1ccc(-c2nnc(NC(=O)C3=COCCO3)o2)cc1	nt	nt	nt	nt	nt	i
O=C(NCc1cccnc1)c1ccccn1	i	i	i	i	i	i
SMILES	IL1B cytotox	FAK blocker	HIV Rev-RRE inh	NFkB transloc pot	NFkB transloc inh	Measles CPE
CN(C)c1ccc(/C=C(\C#N)C(=O)Nc2nc3c(s2)CCN(Cc2ccccc2)C3)cc1	i	i	103.6[fluorescence artefact?]	i	i	i
CCOc1nc(NC2CCCCC2)nc(NC(C)(C)C)n1	i	i	i	i	i	61
CCOC(=O)c1c(C)oc2ccc(OC(=O)COc3c(F)c(F)c(F)c(F)c3F)cc12	nt	nt	nt	nt	nt	i
c1ccc(-c2cn3nc4c(nc3n2)CCCC4)cc1	i	i	47.5	i	i	i
O=C1/C(=C/c2ccc(N3CCCC3)cc2)NC(=S)N1C1CC1	i	i	137[fluorescence artefact?]	i	i	i
CC(C)OC(=O)CCNc1n[nH]c(=O)[nH]c1=O	i	i	i	i	i	i

Bioassay records as filed in PubChem BioAssay.
